Columns and labels:
Tumor Cell line [1] = test: Drug concentration required to cause 50% cell death; type: functional, Homo sapiens
Method in brief: (§1)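 NCI in vitro panel of 54 human tumor cell lines from eight cancer types, mostly seeded at 20 000 cells/well and preincubated 24 h without drug. Five 10-fold dilutions were then added for a further 48 h. Cells were fixed in situ and stained with sulforhodamine B, and bound dye was read spectrophotometrically. LC50 (−50% growth versus control) was taken from five-point dose-response curves and reported as the log10 mean-graph midpoint across lines.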

Tumor Cell line [2] = test: 50% of human tumor cell growth; type: functional
Method in brief: (§2)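 NCI panel of 54 human tumor lines from eight cancer types, mostly seeded at 20 000 cells/well. Cells were preincubated 24 h without drug, then exposed to five 10-fold dilutions for 48 h, fixed and stained with sulforhodamine B, and read spectrophotometrically. Versus control, GI50 (50% growth inhibition), TGI (0% growth) and LC50 (−50% growth) were calculated; mean graph midpoints average all lines.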

KB [3] = test: Cytotoxicity against KB cells after a 3 day incubation; type: functional, Homo sapiens; details: read-out: ID50 (the source's name)
Method in brief: (§3)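 KB cells (parental ATCC line and resistant variants) exposed to drug at five concentrations […] for 3 days. ID50 is the concentration giving 50% reduction in cell number, derived from the degree of inhibition at the five concentrations.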

Tumor Cell line [4] = test: Drug concentration required to inhibit total cell growth; type: functional, Homo sapiens; details: read-out: Log TGI (converted); method in brief: as §2
Tumor Cell line [5] = test: Drug molar concentration required to inhibit 50% of human tumor cell growth; type: functional; method in brief: as §2
KB [6] = test: 50% reduction in the number of KB 7D (topoisomerase II, aMDR) resistant variant; type: functional, Homo sapiens; details: read-out: ID50 (the source's name); method in brief: as §3
KB [7] = test: Inhibitory dose value is the concentration which affords 50% reduction in the number of KB ATCC cells; type: functional; details: Homo sapiens, read-out: ID50 (the source's name); method in brief: as §3
KB [8] = test: 50% reduction in the number of KB V20C resistant variant; type: functional, Homo sapiens; details: read-out: ID50 (the source's name); method in brief: as §3
Tumor Cell line [9] = test: LC 50 is the concentration required to cause 50% cell death; type: functional; details: Homo sapiens, read-out: Log LC50 (the source's name) (converted); method in brief: as §1
CAKI-1 = test: (§4) In vitro anti tumor activity against human tumor Renal cancer cell lines was determined; type: functional
Method in brief: (§5)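 NCI in vitro screen of 54 human tumour lines from eight cancer types. Cells seeded mostly at 20 000/well, preincubated 24 h without drug, then exposed to five 10-fold dilutions for 48 h. Cells fixed in situ, stained with sulforhodamine B, bound dye solubilised and read spectrophotometrically. GI50, TGI (0% growth) and LC50 (-50% growth) were taken from dose-response curves relative to control. Mean-graph midpoints averaged across all lines.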

786-0 = test: as §4; type: functional; method in brief: as §5
RXF 393 = test: as §4; type: functional; method in brief: as §5
SN12C = test: as §4; type: functional; method in brief: as §5
TK-10 = test: as §4; type: functional; method in brief: as §5
UO-31 = test: as §4; type: functional; method in brief: as §5
ACHN = test: as §4; type: functional; method in brief: as §5
KB [10] = test: 50% reduction in the number of KB ATCC cells; type: functional; details: Homo sapiens, read-out: ID50 (the source's name); method in brief: as §3
NCI-H23 = test: (§6) In vitro anti tumor activity against human non-small cell lung cancer cell lines was determined; details: NCI-H23, read-out: Log GI50 (converted)
HOP-92 = test: as §6; type: functional; method in brief: as §5
NCI-H226 = test: as §6; type: functional; method in brief: as §5
LXFL 529 = test: as §6; type: functional; method in brief: as §5
NCI-H322M = test: as §6; type: functional; method in brief: as §5
A549 = test: as §6; type: functional; method in brief: as §5
NCI-H522 = test: as §6; type: functional; method in brief: as §5
EKVX = test: as §6; type: functional; method in brief: as §5
HOP-62 = test: as §6; type: functional; method in brief: as §5
NCI-H460 = test: as §6; type: functional; method in brief: as §5
OVCAR-8 = test: (§7) In vitro anti tumor activity against human tumor Ovarian cancer cell lines was determined; type: functional; method in brief: as §5
IGROV-1 = test: as §7; type: functional; method in brief: as §5
OVCAR-3 = test: as §7; type: functional; method in brief: as §5
SK-OV-3 = test: as §7; type: functional; method in brief: as §5
OVCAR-4 = test: as §7; type: functional; method in brief: as §5
HL-60 = test: (§8) In vitro anti tumor activity against human tumor leukemia cell lines was determined; type: functional; method in brief: as §5
MOLT-4 = test: as §8; type: functional; method in brief: as §5
SR = test: as §8; type: functional; method in brief: as §5
CCRF-CEM = test: as §8; type: functional; method in brief: as §5
RPMI-8226 = test: as §8; type: functional; method in brief: as §5
K562 = test: as §8; type: functional; method in brief: as §5
[11] = system: Panel (56 tumour cell lines); test: In vitro anti tumor activity against human tumor cell lines was determined; type: functional; method in brief: as §5
SF-539 = test: (§9) In vitro anti tumor activity against human CNS cancer cell lines was determined; type: functional; method in brief: as §5
SNB-78 = test: as §9; type: functional; method in brief: as §5
U-251 = test: as §9; type: functional; method in brief: as §5
XF498 = test: as §9; type: functional; method in brief: as §5
SF-268 = test: as §9; type: functional; method in brief: as §5
SNB-75 = test: as §9; type: functional; method in brief: as §5
SF-295 = test: as §9; type: functional; method in brief: as §5
SNB-19 = test: as §9; type: functional; method in brief: as §5
UACC-257 = test: (§10) In vitro anti tumor activity against human melanoma cell lines was determined; type: functional; method in brief: as §5
M19-MEL = test: as §10; type: functional; method in brief: as §5
SK-MEL-2 = test: as §10; type: functional; method in brief: as §5
SK-MEL-28 = test: as §10; type: functional; method in brief: as §5
Malme-3M = test: as §10; type: functional; method in brief: as §5
LOX IMVI = test: as §10; type: functional; method in brief: as §5
M14 = test: as §10; type: functional; method in brief: as §5
SK-MEL-5 = test: as §10; type: functional; method in brief: as §5
UACC-62 = test: as §10; type: functional; method in brief: as §5
DMS-114 = test: (§11) In vitro anti tumor activity against human tumor small cell lung cancer cell lines was determined; type: functional; method in brief: as §5
DMS-273 = test: as §11; type: functional; method in brief: as §5
HCT-15 = test: (§12) In vitro anti tumor activity against human colon tumor cell lines was determined; type: functional; method in brief: as §5
SW-620 = test: as §12; type: functional; method in brief: as §5
DLD-1 = test: as §12; type: functional; method in brief: as §5
HCT-116 = test: as §12; type: functional; method in brief: as §5
KM-20L2 = test: as §12; type: functional; method in brief: as §5
HT-29 = test: as §12; type: functional; method in brief: as §5
HCC 2998 = test: as §12; type: functional; method in brief: as §5
KM12 = test: as §12; type: functional; method in brief: as §5
COLO 205 = test: as §12; type: functional; method in brief: as §5

COc1cc([C@@H]2c3cc4c(cc3[C@@H](NCCN3CCCCC3)[C@H]3COC(=O)[C@H]23)OCO4)cc(OC)c1O
LC50 (Tumor Cell line [1]): 30.9 µM
GI50 (Tumor Cell line [2]): 372 nM
IC50 (KB [3]): 1400 nM
TGI (Tumor Cell line [4]): 3310 nM

COc1cc([C@@H]2c3cc4c(cc3[C@@H](NC3CCN(Cc5ccccc5)CC3)[C@H]3COC(=O)[C@H]23)OCO4)cc(OC)c1O [listing 1 of 2 here]
GI50 (Tumor Cell line [5]): 174 nM
IC50 (KB [6]): 50 nM
IC50 (KB [3]): 27 nM
TGI (Tumor Cell line [4]): 1480 nM
IC50 (KB [7]): 27 nM
IC50 (KB [8]): 26 nM

COc1cc([C@@H]2c3cc4c(cc3[C@@H](NCCCN(C)C)[C@H]3COC(=O)[C@H]23)OCO4)cc(OC)c1O
GI50 (Tumor Cell line [5]): 331 nM
IC50 (KB [6]; Homo sapiens, KB): 660 nM
TGI (Tumor Cell line [4]): 2190 nM
CC50 (Tumor Cell line [9]): 12.6 µM

COc1cc([C@@H]2c3cc4c(cc3[C@@H](NC3CCN(Cc5ccccc5)CC3)[C@H]3COC(=O)[C@H]23)OCO4)cc(OC)c1O [listing 2 of 2 here]
GI50 (CAKI-1): 275 nM
GI50 (786-0): 33.1 nM
GI50 (RXF 393): 398 nM
GI50 (SN12C): 39.8 nM
GI50 (TK-10): 195 nM
GI50 (UO-31): 87.1 nM
GI50 (ACHN): 18.2 nM
IC50 (KB [10]): 24 nM
GI50 (Tumor Cell line [5]; Homo sapiens, Tumor Cell line): 87.1 nM
GI50 (NCI-H23): 40.7 nM
GI50 (HOP-92): 25.7 nM
GI50 (NCI-H226): 11 nM
GI50 (LXFL 529): 437 nM
GI50 (NCI-H322M): 1070 nM
GI50 (A549): 13.8 nM
GI50 (NCI-H522): 83.2 nM
GI50 (EKVX): 776 nM
GI50 (HOP-62): 26.9 nM
GI50 (NCI-H460): < 10 nM
GI50 (OVCAR-8): 97.7 nM
GI50 (IGROV-1): 38.9 nM
GI50 (OVCAR-3): 302 nM
GI50 (SK-OV-3): 53.7 nM
GI50 (OVCAR-4): 1120 nM
IC50 (KB [6]; Homo sapiens, KB): 97.5 nM
IC50 (KB [3]; Homo sapiens, KB, 72 h): 21 nM
GI50 (HL-60): 13.8 nM
GI50 (MOLT-4): < 10 nM
GI50 (SR): 10 nM
GI50 (CCRF-CEM): 22.4 nM
GI50 (RPMI-8226): 53.7 nM
GI50 (K562): 123 nM
GI50 [11]: 87.1 nM
GI50 (SF-539): 53.7 nM
GI50 (SNB-78): 933 nM
GI50 (U-251): 26.3 nM
GI50 (XF498): 132 nM
GI50 (SF-268): 129 nM
GI50 (SNB-75): 219 nM
GI50 (SF-295): 36.3 nM
GI50 (SNB-19): 93.3 nM
TGI (Tumor Cell line [4]): 525 nM
GI50 (UACC-257): 257 nM
GI50 (M19-MEL): 204 nM
GI50 (SK-MEL-2): 240 nM
GI50 (SK-MEL-28): 324 nM
GI50 (Malme-3M): 112 nM
GI50 (LOX IMVI): 34.7 nM
GI50 (M14): 47.9 nM
GI50 (SK-MEL-5): 74.1 nM
GI50 (UACC-62): 36.3 nM
GI50 (DMS-114): 64.6 nM
GI50 (DMS-273): 21.9 nM
IC50 (KB [8]; Homo sapiens, KB): 21.5 nM
GI50 (HCT-15): 123 nM
GI50 (SW-620): 75.9 nM
GI50 (DLD-1): 427 nM
GI50 (HCT-116): 151 nM
GI50 (KM-20L2): 204 nM
GI50 (HT-29): 138 nM
GI50 (HCC 2998): 174 nM
GI50 (KM12): 204 nM
GI50 (COLO 205): 178 nM
